Molecular target: TopBP1 (Homo sapiens, UniProt Q92547)
Assay type: biochemical
Outline: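 E. coli BL21-expressed (0.1 mM IPTG) TopBP1-BRCT7/8, GST cleaved off with PreScission, 2 μg preincubated with compound in NETN-A (50 mM NaCl, 1 mM EDTA, 20 mM Tris, 0.5% NP-40), 3 h, 4°C, rotating. Then 2 μg biotin-pS1159 peptide (non-phospho peptide control; streptavidin-Sepharose) or GST-p53-DBD (GST control; glutathione-Sepharose) added, 3 h, 4°C. Six NETN-B washes; SDS-PAGE, anti-TopBP1 immunoblot.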

TopBP1, sequence (Q92547 1264-1493 limits assumed): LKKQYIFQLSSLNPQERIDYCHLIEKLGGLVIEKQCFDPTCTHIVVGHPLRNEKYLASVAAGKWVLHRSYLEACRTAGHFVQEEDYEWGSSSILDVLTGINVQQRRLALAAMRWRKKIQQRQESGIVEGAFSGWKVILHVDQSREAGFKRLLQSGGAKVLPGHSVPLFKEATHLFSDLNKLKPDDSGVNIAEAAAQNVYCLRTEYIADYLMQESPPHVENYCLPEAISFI

Pulldown competition with purified proteins: biotin-pS1159 peptide streptavidin: submicromolar
SMILES: O=C(O)CN(CC(=O)O)Cc1cc2c(cc1O)Oc1cc(O)c(CN(CC(=O)O)CC(=O)O)cc1C21OC(=O)c2ccccc21 [calcein]

— paper PMC4254804 (Nature communications, 2014)
